Results from ChEMBL document CHEMBL5376013, “Design, synthesis and biological evaluation of novel morpholinopyrimidine-5-carbonitrile derivatives as dual PI3K/mTOR inhibitors” (RSC Med Chem, 2024).

Legend:
Assay type in all cases: functional
Conditions in all cases: read-out: GI
NCI/ADR-RES = assay: Antitumor activity against human NCI-ADR-RES cells assessed as growth inhibition at 10 uM relative to control
Procedure, shortened: (§1)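 After drug addition, plates were incubated 48 h at 37 °C under 5% CO2. Adherent cells were fixed with cold TCA (10% final, 60 min, 4 °C) and suspension cells with 16% final TCA. Staining used 0.4% SRB in 1% acetic acid, solubilized in 10 mM trizma, read at A515. Percent growth was calculated from time-zero, control and treated absorbances.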

HL-60 = assay: Antitumor activity against human HL-60 cells assessed as growth inhibition at 10 uM relative to control; procedure, shortened: as §1
ACHN = assay: Antitumor activity against human ACHN cells assessed as growth inhibition at 10 uM relative to control; procedure, shortened: as §1
MOLT-4 = assay: Antitumor activity against human MOLT-4 cells assessed as growth inhibition at 10 uM relative to control; procedure, shortened: as §1
SK-OV-3 = assay: Antitumor activity against human SK-OV-3 cells assessed as growth inhibition at 10 uM relative to control
Procedure, shortened: (§2)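 Drug exposure 48 h at 37 °C, 5% CO2. Adherent cells fixed with cold TCA (10% final), suspension cells with TCA (16% final). Stained with 0.4% SRB in 1% acetic acid, dissolved in 10 mM Tris, A515. Growth relative to time-zero and untreated control.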

NCI-H226 = assay: Antitumor activity against human NCI-H226 cells assessed as growth inhibition at 10 uM relative to control; procedure, shortened: as §1
NCI-H522 = assay: Antitumor activity against human NCI-H522 cells assessed as growth inhibition at 10 uM relative to control; procedure, shortened: as §1
MDA-MB-435 = assay: Antitumor activity against human MDA-MB-435 cells assessed as growth inhibition at 10 uM relative to control; procedure, shortened: as §1
A498 = assay: Antitumor activity against human A498 cells assessed as growth inhibition at 10 uM relative to control; procedure, shortened: as §1
A549 = assay: Antitumor activity against human A549 cells assessed as growth inhibition at 10 uM relative to control; procedure, shortened: as §1
RXF 393 = assay: Antitumor activity against human RXF 393 cells assessed as growth inhibition at 10 uM relative to control; procedure, shortened: as §1
SR = assay: Antitumor activity against human SR cells assessed as growth inhibition at 10 uM relative to control; procedure, shortened: as §2
CCRF-CEM = assay: Antitumor activity against human CCRF-CEM cells assessed as growth inhibition at 10 uM relative to control; procedure, shortened: as §1
K562 = assay: Antitumor activity against human K562 cells assessed as growth inhibition at 10 uM relative to control; procedure, shortened: as §1
U-251 = assay: Antitumor activity against human U-251 cells assessed as growth inhibition at 10 uM relative to control; procedure, shortened: as §2
LOX IMVI = assay: Antitumor activity against human LOX IMVI cells assessed as growth inhibition at 10 uM relative to control; procedure, shortened: as §1
IGROV-1 = assay: Antitumor activity against human IGROV-1 cells assessed as growth inhibition at 10 uM relative to control; procedure, shortened: as §1
SN12C = assay: Antitumor activity against human SN12C cells assessed as growth inhibition at 10 uM relative to control; procedure, shortened: as §2
MCF7 = assay: Antitumor activity against human MCF7 cells assessed as growth inhibition at 10 uM relative to control; procedure, shortened: as §1
UACC-62 = assay: Antitumor activity against human UACC-62 cells assessed as growth inhibition at 10 uM relative to control; procedure, shortened: as §2
BT-549 = assay: Antitumor activity against human BT-549 cells assessed as growth inhibition at 10 uM relative to control; procedure, shortened: as §1
TK-10 = assay: Antitumor activity against human TK-10 cells assessed as growth inhibition at 10 uM relative to control; procedure, shortened: as §2
MDA-MB-231 = assay: Antitumor activity against human MDA-MB-231 cells assessed as growth inhibition at 10 uM relative to control; procedure, shortened: as §1
DU-145 = assay: Antitumor activity against human DU-145 cells assessed as growth inhibition at 10 uM relative to control; procedure, shortened: as §1
EKVX = assay: Antitumor activity against human EKVX cells assessed as growth inhibition at 10 uM relative to control; procedure, shortened: as §1
CAKI-1 = assay: Antitumor activity against human CAKI-1 cells assessed as growth inhibition at 10 uM relative to control; procedure, shortened: as §1
SK-MEL-28 = assay: Antitumor activity against human SK-MEL-28 cells assessed as growth inhibition at 10 uM relative to control; procedure, shortened: as §2
OVCAR-8 = assay: Antitumor activity against human OVCAR-8 cells assessed as growth inhibition at 10 uM relative to control; procedure, shortened: as §1
SNB-19 = assay: Antitumor activity against human SNB-19 cells assessed as growth inhibition at 10 uM relative to control; procedure, shortened: as §2
HCT-15 = assay: Antitumor activity against human HCT-15 cells assessed as growth inhibition at 10 uM relative to control; procedure, shortened: as §1
SK-MEL-5 = assay: Antitumor activity against human SK-MEL-5 cells assessed as growth inhibition at 10 uM relative to control; procedure, shortened: as §2
COLO 205 = assay: Antitumor activity against human COLO 205 cells assessed as growth inhibition at 10 uM relative to control; procedure, shortened: as §1
SK-MEL-2 = assay: Antitumor activity against human SK-MEL-2 cells assessed as growth inhibition at 10 uM relative to control; procedure, shortened: as §1
NCI-H460 = assay: Antitumor activity against human NCI-H460 cells assessed as growth inhibition at 10 uM relative to control; procedure, shortened: as §1
NCI-H23 = assay: Antitumor activity against human NCI-H23 cells assessed as growth inhibition at 10 uM relative to control; procedure, shortened: as §1
NCI-H322M = assay: Antitumor activity against human NCI-H322M cells assessed as growth inhibition at 10 uM relative to control; procedure, shortened: as §1
Hs-578T = assay: Antitumor activity against human Hs-578T cells assessed as growth inhibition at 10 uM relative to control; procedure, shortened: as §1
HCC 2998 = assay: Antitumor activity against human HCC 2998 cells assessed as growth inhibition at 10 uM relative to control; procedure, shortened: as §1
HT-29 = assay: Antitumor activity against human HT-29 cells assessed as growth inhibition at 10 uM relative to control; procedure, shortened: as §1
T47D = assay: Antitumor activity against human T47D cells assessed as growth inhibition at 10 uM relative to control; procedure, shortened: as §2
SF-268 = assay: Antitumor activity against human SF-268 cells assessed as growth inhibition at 10 uM relative to control; procedure, shortened: as §1
786-0 = assay: Antitumor activity against human 786-0 cells assessed as growth inhibition at 10 uM relative to control; procedure, shortened: as §1
OVCAR-5 = assay: Antitumor activity against human OVCAR-5 cells assessed as growth inhibition at 10 uM relative to control; procedure, shortened: as §1
PC-3 = assay: Antitumor activity against human PC-3 cells assessed as growth inhibition at 10 uM relative to control; procedure, shortened: as §1
SF-539 = assay: Antitumor activity against human SF-539 cells assessed as growth inhibition at 10 uM relative to control; procedure, shortened: as §1
UO-31 = assay: Antitumor activity against human UO-31 cells assessed as growth inhibition at 10 uM relative to control; procedure, shortened: as §2

N#Cc1c(-c2ccc(Cl)cc2)nc(N/N=C/c2cccc(Cl)c2)nc1N1CCOCC1
inhibition of growth at 10 µM (NCI/ADR-RES): 10.8% | inhibition of growth at 10 µM (HL-60): 28.5% | inhibition of growth at 10 µM (ACHN): 25.7% | inhibition of growth at 10 µM (MOLT-4): 46.7% | inhibition of growth at 10 µM (SK-OV-3): < 1% | inhibition of growth at 10 µM (NCI-H226): 10.7% | inhibition of growth at 10 µM (NCI-H522): < 1% | inhibition of growth at 10 µM (MDA-MB-435): < 1% | inhibition of growth at 10 µM (A498): 57.8% | inhibition of growth at 10 µM (A549): 18.1% | inhibition of growth at 10 µM (RXF 393): < 1% | inhibition of growth at 10 µM (SR): 91.3% | inhibition of growth at 10 µM (CCRF-CEM): 27.5% | inhibition of growth at 10 µM (K562): 64.9% | inhibition of growth at 10 µM (U-251): < 1% | inhibition of growth at 10 µM (LOX IMVI): 14.5% | inhibition of growth at 10 µM (IGROV-1): 24.8% | inhibition of growth at 10 µM (SN12C): < 1% | inhibition of growth at 10 µM (MCF7): < 14.1% | inhibition of growth at 10 µM (UACC-62): < 1% | inhibition of growth at 10 µM (BT-549): < 1% | inhibition of growth at 10 µM (TK-10): < 1% | inhibition of growth at 10 µM (MDA-MB-231): < 1% | inhibition of growth at 10 µM (DU-145): 24% | inhibition of growth at 10 µM (EKVX): 22.3% | inhibition of growth at 10 µM (CAKI-1): 20.8% | inhibition of growth at 10 µM (SK-MEL-28): < 1% | inhibition of growth at 10 µM (OVCAR-8): < 1% | inhibition of growth at 10 µM (SNB-19): < 1% | inhibition of growth at 10 µM (HCT-15): 64.6% | inhibition of growth at 10 µM (SK-MEL-5): < 1% | inhibition of growth at 10 µM (COLO 205): 39% | inhibition of growth at 10 µM (SK-MEL-2): < 1% | inhibition of growth at 10 µM (NCI-H460): < 1% | inhibition of growth at 10 µM (NCI-H23): < 1% | inhibition of growth at 10 µM (NCI-H322M): 11.2% | inhibition of growth at 10 µM (Hs-578T): < 1% | inhibition of growth at 10 µM (HCC 2998): < 1% | inhibition of growth at 10 µM (HT-29): 59.6% | inhibition of growth at 10 µM (T47D): 23.4% | inhibition of growth at 10 µM (SF-268): < 1% | inhibition of growth at 10 µM (786-0): 29.9% | inhibition of growth at 10 µM (OVCAR-5): < 1% | inhibition of growth at 10 µM (PC-3): 26.5% | inhibition of growth at 10 µM (SF-539): 20.9% | inhibition of growth at 10 µM (UO-31): 46.5%

N#Cc1c(-c2ccc(Cl)cc2)nc(N/N=C2/C(=O)Nc3ccc(Br)cc32)nc1N1CCOCC1
inhibition of growth at 10 µM (NCI/ADR-RES): < 1% | inhibition of growth at 10 µM (HL-60): < 1% | inhibition of growth at 10 µM (ACHN): < 1% | inhibition of growth at 10 µM (MOLT-4): < 1% | inhibition of growth at 10 µM (SK-OV-3): < 1% | inhibition of growth at 10 µM (NCI-H226): < 1% | inhibition of growth at 10 µM (NCI-H522): < 1% | inhibition of growth at 10 µM (MDA-MB-435): < 1% | inhibition of growth at 10 µM (A498): 26.3% | inhibition of growth at 10 µM (A549): < 1% | inhibition of growth at 10 µM (RXF 393): < 1% | inhibition of growth at 10 µM (SR): < 1% | inhibition of growth at 10 µM (CCRF-CEM): < 1% | inhibition of growth at 10 µM (K562): < 1% | inhibition of growth at 10 µM (U-251): 33.6% | inhibition of growth at 10 µM (LOX IMVI): 14.6% | inhibition of growth at 10 µM (IGROV-1): < 1% | inhibition of growth at 10 µM (SN12C): < 1% | inhibition of growth at 10 µM (MCF7): 1% | inhibition of growth at 10 µM (UACC-62): < 1% | inhibition of growth at 10 µM (BT-549): < 1% | inhibition of growth at 10 µM (TK-10): < 1% | inhibition of growth at 10 µM (MDA-MB-231): 14.2% | inhibition of growth at 10 µM (DU-145): < 1% | inhibition of growth at 10 µM (EKVX): < 1% | inhibition of growth at 10 µM (CAKI-1): < 1% | inhibition of growth at 10 µM (SK-MEL-28): < 1% | inhibition of growth at 10 µM (OVCAR-8): < 1% | inhibition of growth at 10 µM (SNB-19): < 1% | inhibition of growth at 10 µM (HCT-15): 1% | inhibition of growth at 10 µM (SK-MEL-5): < 1% | inhibition of growth at 10 µM (COLO 205): 1% | inhibition of growth at 10 µM (SK-MEL-2): < 1% | inhibition of growth at 10 µM (NCI-H460): < 1% | inhibition of growth at 10 µM (NCI-H23): 11.9% | inhibition of growth at 10 µM (NCI-H322M): < 1% | inhibition of growth at 10 µM (Hs-578T): < 1% | inhibition of growth at 10 µM (HCC 2998): < 1% | inhibition of growth at 10 µM (HT-29): < 1% | inhibition of growth at 10 µM (T47D): < 1% | inhibition of growth at 10 µM (SF-268): < 1% | inhibition of growth at 10 µM (786-0): < 1% | inhibition of growth at 10 µM (OVCAR-5): < 1% | inhibition of growth at 10 µM (PC-3): < 1% | inhibition of growth at 10 µM (SF-539): < 1% | inhibition of growth at 10 µM (UO-31): 28.7%
